inhibition, Activity and IC50 data for 23 compounds are collected here from ChEMBL document CHEMBL1145575, “Design and synthesis of novel furoquinoline based inhibitors of multiple targets in the PI3K/Akt-mTOR pathway” (Bioorg Med Chem Lett, 2008).

Test [1] has as its system H460. Put plainly: Inhibition of PI3K in human H460 cells assessed as Akt phosphorylation at Ser 473 at 10 uM. It counts as cell-based. Put shortly: (§1)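 Human NSCLC H-460 cells; PI3K activity read as Akt phosphorylation at Ser 473 and mTOR activity as p70S6 kinase phosphorylation at Thr 389. Compounds were screened at 10 µM, and some up to 30 µM. Activity was reported as % inhibition. LY-294002 served as the reference inhibitor at 30 µM.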

The target in test [2] is Serine/threonine-protein kinase mTOR (Homo sapiens) (UniProt P42345). Put plainly: Inhibition of mTOR in human H460 cells assessed as p70S6 phosphorylation at Thr 389 upto 30 uM. In kind it is cell-based. Put shortly: as §1
Test [3] has as its target Phosphatidylinositol 4,5-bisphosphate 3-kinase catalytic subunit alpha isoform (Homo sapiens, UniProt P42336). Put plainly: Inhibition of human recombinant PI3K-alpha assessed as formation of PI3P from PI by cell free kinase assay. Put shortly: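 Cell-free kinase assay with recombinant PI3Kα (p110α). The read-out was PI3P formed from the substrate phosphatidylinositol. An IC50 was derived.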

Test [4] has as its target T1, Hypoxia inducible factors; HIF-1-alpha, HIF-2-alpha (Homo sapiens, UniProt Q16665+Q99814). Put plainly: Inhibition of hypoxia-induced HIF1 activation in human U251HRE cells by cell based reporter gene assay.
Test [5] relates to H460. Put plainly: Inhibition of PI3K in human H460 cells assessed as Akt phosphorylation at Ser 473 upto 30 uM. In kind it is cell-based. A digest of the protocol:
as §1

The target in test [6] is Hypoxia-inducible factor 1-alpha (Homo sapiens) (UniProt Q16665). Nature of the test: Inhibition of HIF1-alpha at 30 uM. Put shortly: (§2)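 HRE-driven cell-based reporter gene assay of HIF-1 activation. Activation was induced by hypoxia (1% O2, 94% N2, 5% CO2) or by DFX. Compounds were tested up to 30 µM and an IC50 was derived. YC-1 served as the reference inhibitor.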
The target of test [7] is Serine/threonine-protein kinase mTOR (Homo sapiens) (UniProt P42345). Nature of the test: Inhibition of mTOR in human H460 cells assessed as p70S6 phosphorylation at Thr 389 at 10 uM. It counts as cell-based. Put shortly:
as §1

In test [8] the target is Hypoxia-inducible factor 1-alpha (Homo sapiens) (UniProt Q16665). Nature of the test: Inhibition of HIF1alpha. Put shortly: as §2
The target in test [9] is Serine/threonine-protein kinase mTOR (Homo sapiens) (UniProt P42345). Put plainly: Inhibition of mTOR in human H460 cells assessed as 4E-BP1 phosphorylation at 3 uM by Western blot. It counts as cell-based. A digest of the protocol:
(§3)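 H460 cells were stimulated with 20% FCS in the presence of test compound at 3 or 10 µM, alongside untreated and FCS-only controls. Phosphorylation was assessed by Western blot.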

The target is the same in test [10]. Nature of the test: Inhibition of mTOR in human H460 cells assessed as 4E-BP1 phosphorylation at 10 uM by Western blot. In kind it is cell-based. Put shortly: as §3
The target in test [11] is T1, Hypoxia inducible factors; HIF-1-alpha, HIF-2-alpha. Nature of the test: Inhibition of HIF1 in human U251HRE cells at 10 uM by Western blot. In kind it is cell-based. Put shortly:
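U251-HRE-Luc cells were induced with DFX for 6 h in the presence of test compound at 10 µM, alongside untreated and DFX-only controls. HIF-1 was assessed by Western blot.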

The subject of test [12] is H460. Nature of the test: Inhibition of PI3K in human H460 cells assessed as Akt phosphorylation at 3 uM by Western blot.
Test [13] relates to H460. Put plainly: Inhibition of PI3K in human H460 cells assessed as Akt phosphorylation at 10 uM by Western blot.

Calls of active or inactive are those of the source. No cut-off for these calls is given here.

Chain of Phosphatidylinositol 4,5-bisphosphate 3-kinase catalytic subunit alpha isoform (P42336 whole entry, canonical isoform): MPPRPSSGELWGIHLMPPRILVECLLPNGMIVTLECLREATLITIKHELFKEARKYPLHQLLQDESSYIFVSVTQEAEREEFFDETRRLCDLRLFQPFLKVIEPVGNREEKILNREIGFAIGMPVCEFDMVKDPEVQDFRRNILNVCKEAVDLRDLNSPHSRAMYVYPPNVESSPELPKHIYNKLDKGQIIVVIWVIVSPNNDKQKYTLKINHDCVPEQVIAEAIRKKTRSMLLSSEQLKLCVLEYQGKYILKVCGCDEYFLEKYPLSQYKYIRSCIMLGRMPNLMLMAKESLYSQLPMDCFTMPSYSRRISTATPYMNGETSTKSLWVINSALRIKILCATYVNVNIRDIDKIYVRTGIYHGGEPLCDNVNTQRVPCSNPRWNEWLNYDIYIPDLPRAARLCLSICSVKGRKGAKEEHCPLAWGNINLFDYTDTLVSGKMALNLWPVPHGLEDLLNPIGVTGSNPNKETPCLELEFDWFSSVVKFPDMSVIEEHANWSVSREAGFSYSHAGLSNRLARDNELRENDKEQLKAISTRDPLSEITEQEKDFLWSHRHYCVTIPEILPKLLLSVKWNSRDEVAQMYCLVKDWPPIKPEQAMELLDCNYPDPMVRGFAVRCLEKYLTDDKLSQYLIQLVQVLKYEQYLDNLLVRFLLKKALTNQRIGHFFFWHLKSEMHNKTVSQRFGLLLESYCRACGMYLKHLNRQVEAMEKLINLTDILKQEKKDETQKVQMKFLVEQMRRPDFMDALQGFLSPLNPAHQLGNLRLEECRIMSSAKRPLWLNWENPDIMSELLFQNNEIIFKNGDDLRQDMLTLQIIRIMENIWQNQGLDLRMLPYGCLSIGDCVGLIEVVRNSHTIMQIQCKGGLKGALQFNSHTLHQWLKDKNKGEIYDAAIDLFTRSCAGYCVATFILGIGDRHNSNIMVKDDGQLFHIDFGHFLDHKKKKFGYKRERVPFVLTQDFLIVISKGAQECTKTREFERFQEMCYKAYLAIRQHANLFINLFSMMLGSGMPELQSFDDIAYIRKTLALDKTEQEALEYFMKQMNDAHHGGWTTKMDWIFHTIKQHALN
Chain of Hypoxia-inducible factor 1-alpha (Homo sapiens) (Q16665 whole entry, looked up): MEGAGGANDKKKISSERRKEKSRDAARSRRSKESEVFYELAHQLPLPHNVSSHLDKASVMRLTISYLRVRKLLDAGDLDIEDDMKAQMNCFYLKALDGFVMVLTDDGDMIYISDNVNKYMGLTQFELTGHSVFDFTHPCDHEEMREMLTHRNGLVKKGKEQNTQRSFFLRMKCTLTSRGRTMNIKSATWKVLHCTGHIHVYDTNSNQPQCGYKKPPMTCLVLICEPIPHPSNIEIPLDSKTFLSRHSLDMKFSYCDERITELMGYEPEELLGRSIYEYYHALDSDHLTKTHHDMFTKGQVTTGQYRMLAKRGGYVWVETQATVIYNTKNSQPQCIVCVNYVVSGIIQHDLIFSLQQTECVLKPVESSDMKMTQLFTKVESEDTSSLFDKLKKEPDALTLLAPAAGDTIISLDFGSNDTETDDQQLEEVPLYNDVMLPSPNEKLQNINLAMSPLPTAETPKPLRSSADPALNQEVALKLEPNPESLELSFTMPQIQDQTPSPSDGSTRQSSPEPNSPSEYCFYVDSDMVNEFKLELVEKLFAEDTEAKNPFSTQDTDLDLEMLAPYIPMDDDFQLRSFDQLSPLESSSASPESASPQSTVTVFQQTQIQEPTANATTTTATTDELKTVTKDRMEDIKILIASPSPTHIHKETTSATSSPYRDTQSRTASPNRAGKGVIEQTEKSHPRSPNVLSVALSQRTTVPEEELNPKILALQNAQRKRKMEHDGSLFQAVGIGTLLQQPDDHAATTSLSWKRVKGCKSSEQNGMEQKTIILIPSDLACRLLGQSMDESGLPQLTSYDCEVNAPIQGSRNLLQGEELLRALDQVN

With `COc1ccc2c(Oc3cccnc3)c3ccoc3nc2c1`, in the test on H460 [1], the inhibition was determined as 67%. Besides, the outcome in test [2], in test [3] and in test [4] was inactive.

Consider `COc1ccc2c(OC)c3ccoc3nc2c1`, for which the result (in the test with H460 [5]; in test [2]; in test [6]) was inactive.

Turning to `COc1ccc2c(N3CCN(C(C)=O)CC3)c3ccoc3nc2c1`, the inhibition with H460 [1] was 58%. Moreover, the result in test [2], in test [3] and in [4] was inactive.

Take `COc1cc2nc3occc3c(Sc3ccc([N+](=O)[O-])cc3)c2cc1OC`: the result (in the test with H460 [5]; in test [2]; in test [3]; in [4]) was inactive.

For the compound `COc1ccc2c(Nc3ccc(C(C)=O)cc3)c3ccoc3nc2c1`, the result (in the test with H460 [5]; in [3]; in test [4]) was inactive. In addition, the inhibition in test [7] was determined as 53%.

Take `c1cn(-c2c3cc4c(cc3nc3occc23)OCO4)cn1`: the inhibition worked out at 40% in the test on H460 [1] and 45% in test [7]. Also, the result in test [3] and in test [4] was inactive.

In the case of `COc1ccc2c(Sc3ccc(C#N)cc3)c3ccoc3nc2c1`, the outcome (in the test on H460 [5]; in [2]; in [8]; in test [3]; in test [4]) was inactive.

As to `COc1cc2nc3occc3c(-n3ccnc3)c2cc1OC`, the inhibition with H460 [1] was 64%. The outcome in test [2], in test [3] and in test [4] was inactive.

In the case of `COc1ccc2c(Oc3cccc([N+](=O)[O-])c3)c3ccoc3nc2c1`, the inhibition in the test with H460 [1] worked out at 43%. Further, the result in [2], in test [3] and in test [4] was inactive.

In the case of `COc1cc2nc3occc3c(Oc3cccnc3)c2cc1OC`, the inhibition in the test on H460 [1] worked out at 43%. For the same compound, the outcome in test [2], in [3] and in [4] was inactive.

With `COc1cc2nc3occc3c(-n3cnc([N+](=O)[O-])c3)c2cc1OC`, in the test with H460 [1], the inhibition turned out to be 58%. In addition, the result in test [2], in [3] and in test [4] was inactive.

`c1cncc(Oc2c3cc4c(cc3nc3occc23)OCO4)c1`: the result (with H460 [5]; in [3]; in test [4]) was inactive. Further, the inhibition in test [7] worked out at 51%.

For the compound `COc1ccc2c(Sc3ccc([N+](=O)[O-])cc3)c3ccoc3nc2c1`, the inhibition with H460 [1] was 48%; in [7], 49%. Besides, the result (in test [8]; in [9]; in [10]; in [11]; in the test on H460 [12]; in the test on H460 [13]) was Active. The IC50 in [3] is 4 µM; in test [4] it was 3 µM.

As to `COc1ccc2c(Sc3ccc(Br)cc3)c3ccoc3nc2c1`, the outcome (in the test on H460 [5]; in test [2]; in [8]; in [3]; in test [4]) was inactive.

As for `O=[N+]([O-])c1ccc(Sc2c3cc4c(cc3nc3occc23)OCO4)cc1`, the result (in the test with H460 [5]; in test [3]; in test [4]) was inactive. Further, in test [7], the inhibition worked out at 44%.

On to `O=c1cc(N2CCOCC2)oc2c(-c3ccccc3)cccc12`, for which the inhibition worked out at 40% with H460 [5] and 45% in test [2].

Turning to `Fc1ccc(Oc2c3cc4c(cc3nc3occc23)OCO4)cc1`, in the test on H460 [1], the inhibition was 45%. The result in test [2], in test [3] and in test [4] was inactive.

As to `COc1ccc2c([S+]([O-])c3ccc([N+](=O)[O-])cc3)c3ccoc3nc2c1` (centres undefined), the result (in the test with H460 [5]; in test [2]; in test [8]; in [3]; in test [4]) was inactive.

For the compound `COc1ccc2c(-n3ccnc3)c3ccoc3nc2c1`, the inhibition in the test on H460 [1] was determined as 64%. The outcome in test [2], in [3] and in [4] was inactive.

Regarding `N#Cc1ccc(Oc2c3cc4c(cc3nc3occc23)OCO4)cc1`, in the test with H460 [1], the inhibition amounted to 58%. Moreover, the outcome in [2], in test [3] and in test [4] was inactive.

In the case of `O=[N+]([O-])c1cn(-c2c3cc4c(cc3nc3occc23)OCO4)cn1`, the inhibition with H460 [1] worked out at 57%. Besides, the result in test [2], in [3] and in test [4] was inactive.

For the compound `O=[N+]([O-])c1ccc(Oc2c3cc4c(cc3nc3occc23)OCO4)cc1`, the result (in the test on H460 [5]; in test [3]; in test [4]) was inactive. The inhibition in test [7] was 47%.

Regarding `COc1ccc2c(Sc3ccc(C(=O)O)cc3)c3ccoc3nc2c1`, the result (in the test with H460 [5]; in [2]; in test [8]; in test [3]; in test [4]) was inactive.
